Activity calls are given as the source filed them. The calls are words filed in the database; no cut-off is given here.
How the values were obtained:
[1] = tested on: HepG2; assay: Cytotoxicity against human HepG2 cells after 72 hrs by CellTiter-Glo assay; conditions: hepg2, 72 h
[2] = tested on: Plasmodium falciparum; assay: Antiplasmodial activity against Plasmodium falciparum Dd2 after 72 hrs by SYBR green DNA-staining parasite viability assay; format: functional, organism-based
In short: (§1)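 Intra-erythrocytic P. falciparum growth in 1536-well format. Infected RBCs at 0.3% parasitemia and 2.5% hematocrit (final) were exposed to compound at 37 °C, 5% CO2, for 72 h. Lysis buffer was added (Tris-HCl, EDTA, saponin, Triton X-100, SYBR Green I), followed by overnight incubation in the dark at 22–24 °C. Fluorescence read at 485/535 nm. Artemisinin and mefloquine served as positive controls, DMSO as negative. EC50 from curve fits, duplicate titrations.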

[3] = tested on: Plasmodium falciparum; assay: Antiplasmodial activity against Plasmodium falciparum HB3 after 72 hrs by SYBR green DNA-staining parasite viability assay; format: functional, organism-based
In short: as §1

[4] = tested on: Plasmodium falciparum; assay: Antiplasmodial activity against Plasmodium falciparum cp250 after 72 hrs by SYBR green DNA-staining parasite viability assay; format: functional, organism-based
In short: as §1

[5] = tested on: Plasmodium falciparum; assay: Antiplasmodial activity against Plasmodium falciparum 7G8 after 72 hrs by SYBR green DNA-staining parasite viability assay; format: functional, organism-based
In short: as §1

[6] = tested on: HEK293; assay: Cytotoxicity against human HEK293 cells after 72 hrs by CellTiter-Glo assay; conditions: hek293, 72 h
[7] = tested on: Plasmodium falciparum; assay: Antiplasmodial activity against Plasmodium falciparum GB4 after 72 hrs by SYBR green DNA-staining parasite viability assay; format: functional, organism-based
In short: as §1

[8] = tested on: Jurkat; assay: Cytotoxicity against human Jurkat cells after 72 hrs by SYBR Green viability assay; format: cell-based
[9] = tested on: Plasmodium falciparum; assay: Inhibition of aspartyl protease activity of plasmepsin in Plasmodium falciparum extracts using EDANSCOCH2CH2CO-ALERMFLSFP-Dap(DABCYL)OH as substrate after 15 mins by fluorescence assay
In short: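 Saponin-treated, RBC-depleted P. falciparum extract (plasmepsin pellet, 0.16% final) in 100 mM sodium acetate pH 5.0, 20% glycerol. Compound pin-transferred, then 15 min preincubation with enzyme. EDANS-DABCYL Plasmepsin II substrate added at 5 or 10 μM final, under KM conditions. Fluorescence (ex 336/em 490 nm) read over 3 h. EC50 calculated from plotted data.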

Row | SMILES | Activity [1] | Activity [2] | Activity [3] | Activity [4] | Activity [5] | Activity [6] | Activity [7] | EC50 [8] [nM] | EC50 ([2]; Dd2, 72 h) [nM] | inhibition [9] | EC50 ([3]; HB3, 72 h) [nM] | EC50 ([4]; cp250, 72 h) [nM] | EC50 ([5]; 7G8, 72 h) [nM] | EC50 ([7]; GB4, 72 h) [nM]
1 | COCC(=O)N[C@@H](C(=O)N1NCCC[C@H]1C(=O)N[C@@H](Cc1ccccc1)[C@@H](O)[C@H](C)C(=O)N[C@@H]1CCN(C(N)=O)C1=O)[C@H](O)C(C)C | Non-toxic | Active | Active | Active | Active | Non-toxic | Active |  |  |  |  |  |  | 
2 | COCC(=O)N[C@@H](C(=O)N1NCCC[C@H]1C(=O)N[C@@H](Cc1ccccc1)[C@@H](O)[C@H](C)C(=O)N[C@H]1CCN(C(C)=O)C1=O)[C@H](O)C(C)C | Non-toxic | Active | Active | Active | Active | Non-toxic | Active |  |  |  |  |  |  | 
3 | COCC(=O)N[C@@H](C(=O)N1NCCC[C@H]1C(=O)N[C@@H](Cc1ccccc1)[C@@H](O)[C@H](C)C(=O)N[C@H]1CCNC1=O)[C@H](O)C(C)C | Non-toxic | Active | Active | Active | Active | Non-toxic | Active |  |  |  |  |  |  | 
4 | COCC(=O)N[C@@H](C(=O)N1NCCC[C@H]1C(=O)N[C@@H](Cc1ccccc1)[C@@H](O)[C@H](C)C(=O)N[C@H]1CCC(=O)NC1=O)[C@H](O)C(C)C | Non-toxic |  |  |  |  | Non-toxic |  | 30000 |  |  |  |  |  | 
5 | COCC(=O)N[C@@H](C(=O)N1NCCC[C@H]1C(=O)N[C@@H](Cc1ccccc1)[C@@H](O)[C@H](C)C(=O)NC1CNC(=O)NC1=O)[C@H](O)C(C)C (some centres not stated) | Non-toxic | inactive | inactive | inactive | inactive | Non-toxic | inactive |  |  |  |  |  |  | 
6 | COCC(=O)N[C@@H](C(=O)N1N=CCC[C@H]1C(=O)N[C@@H](Cc1ccccc1)[C@@H](O)[C@H](C)C(=O)N[C@H]1CCN(C(N)=O)C1=O)[C@H](O)C(C)C | Non-toxic | Active | Active | Active | Active | Non-toxic | Active |  |  |  |  |  |  | 
7 | COCC(=O)N[C@@H](C(=O)N1NCCC[C@H]1C(=O)N[C@@H](Cc1ccccc1)[C@@H](O)[C@H](C)C(=O)N[C@H]1CCN(C(N)=O)C1=O)[C@H](O)C(C)C | Non-toxic |  |  |  |  | Non-toxic |  | 90000 | 200 | inactive | 200 | 200 | 200 | 200

Reference: ChEMBL document CHEMBL3632601, “Actinoramide A Identified as a Potent Antimalarial from Titration-Based Screening of Marine Natural Product Extracts” (J Nat Prod, 2015)
